From PubChem
MrgX1 agonist = activates human MrgX1 receptor signaling; Q96LB2; MrgX1-HEK293 cells, Fluo-4 calcium fluorescence, agonist mode; hits give high values; B-score at 10 µM; 310,000 tested, 0.44% active;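 active means calcium response B-score plate-corrected fluorescence ratio at least 3 library SD, with starting fluorescence B-score inside 5 SD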
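Material: HEK293 cells stably expressing human MrgX1 receptor | Quantity: 15,000 cells per well | Times: Cells plated overnight, dye loaded 0.5 h 37 °C, 0.5 h room temperature | Measured by: Kinetic Fluo-4 NW fluorescence of intracellular calcium | Control set: Positive and negative controls per plate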
RGS4 pot = potentiators or activators of RGS4; B-score at 10 µM; AID 463111; 310,000 tested, 0.92% active; HEK293 M3R/inducible RGS4, carbachol calcium flux Fluo4; hits give low values;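 active means B-score of the integrated calcium signal more than 4 SD below the library mean, with starting fluorescence not abnormally high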;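 further: negative B-score means reduced calcium response which marks RGS4 activation or potentiation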
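Material: M3R-expressing HEK293 line, RGS4 induced by doxycycline | Schedule: Overnight RGS4 induction, 30 min dye load 37 °C, 20 min compound RT | Measured by: Fluo4 fluorescence kinetic imaging of calcium | Read-out: Integrated calcium ratio converted to B score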
Kir21 inh = inhibitors of mouse Kir2.1 inward-rectifier potassium channel; P35561; HEK293-Kir2.1, FluxOR thallium flux fluorescence; hits give low values; B-score at 10 µM; 310,000 tested, 0.85% active; AID 1672;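 active means fluorescence ratio B-score at or below minus 3 SD of library scores, with starting-brightness B-score within 2 SD, cut at about -4.2 in these data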;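 further: channel flux triggered by added potassium and thallium sulfate stimulus; B-score of peak minus minimum fluorescence over baseline after thallium stimulus; more negative B-score means stronger Kir2.1 block with less thallium influx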
Target sequence (P35561 whole entry, looked up): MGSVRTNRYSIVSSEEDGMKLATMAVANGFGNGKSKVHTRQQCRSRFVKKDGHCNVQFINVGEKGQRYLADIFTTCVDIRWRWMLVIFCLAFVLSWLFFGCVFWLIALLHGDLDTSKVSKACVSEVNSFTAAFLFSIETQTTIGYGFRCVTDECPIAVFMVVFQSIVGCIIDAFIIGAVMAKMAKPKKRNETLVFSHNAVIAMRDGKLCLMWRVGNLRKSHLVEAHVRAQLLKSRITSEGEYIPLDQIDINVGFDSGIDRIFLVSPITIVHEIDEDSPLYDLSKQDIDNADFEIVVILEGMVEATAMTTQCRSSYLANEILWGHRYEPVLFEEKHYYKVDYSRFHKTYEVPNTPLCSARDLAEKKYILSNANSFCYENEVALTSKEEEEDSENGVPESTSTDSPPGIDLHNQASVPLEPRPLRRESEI
RGS4 inh = inhibitors of human RGS4. HEK293 M3R/RGS4 inducible, Fluo-4 calcium flux; hits give high values; triggered by carbachol at its EC20. B-score at 10 µM. P49798. 310,000 tested, 0.45% active;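 active means B-score, a plate-corrected calcium signal, over three deviations above library mean, with baseline fluorescence within five deviations of library mean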;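 further: RGS4 expression induced by doxycycline in cells with stable M3 receptor; B-score is computed from the integrated fluorescence ratio over baseline after carbachol; higher B-score means a larger calcium signal and so more RGS4 inhibition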
Target sequence (P49798 whole entry, looked up): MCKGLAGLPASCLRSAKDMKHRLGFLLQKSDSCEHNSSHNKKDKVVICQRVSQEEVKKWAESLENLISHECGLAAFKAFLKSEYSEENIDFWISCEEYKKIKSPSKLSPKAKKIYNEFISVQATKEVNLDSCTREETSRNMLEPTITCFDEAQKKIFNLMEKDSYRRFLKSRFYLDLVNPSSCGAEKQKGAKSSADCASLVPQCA
MrgX1 antagonist = blocks BAM8-22 activation of human MrgX1 receptor | Q96LB2 | MRGX1-HEK293 calcium flux, Fluo-4, BAM8-22 antagonism; hits give low values | B-score at 10 µM | 310,000 tested, 1.3% active | AID 588676;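 active means calcium-response B-score plate-corrected more than 3 library SD below zero, starting fluorescence within 5 deviations, no agonist response on first addition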;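 further: peak minus trough fluorescence over baseline after final BAM8-22 challenge near maximal dose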
MrgX1 PAM = allosterically activates human MrgX1 receptor signaling; Q96LB2; MrgX1-HEK293, Fluo-4 calcium flux, FDSS; hits give high values; B-score at 10 µM; 310,000 tested, 0.63% active; AID 588675;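 active means plate-corrected calcium response at least 3 library SD above typical, normal starting fluorescence, not activating the receptor alone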;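 further: compound read alongside a low EC10 to EC30 dose of BAM8-22 agonist; peak minus trough fluorescence over baseline measured at the second addition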
MrgX1 ag confirm = reconfirmed activator of human MrgX1 receptor signaling; AID 602412; activation, % at 10 µM; shares compounds with MrgX1 agonist; MrgX1-HEK293, Fluo-4 calcium fluorescence, FDSS; 600 tested, 78% active;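 active means calcium signal rise, corrected for plate position, at least 3 library SD high, with starting brightness within 5 such deviations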
HEK293 Ca flux = counter-screen for MrgX1 antagonists: effect in parental HEK293 cells. 4,000 tested, 2% active. fluorescence ratio F(max-min)/F0 at 10 µM. Fluo-4 calcium fluorescence, FDSS. shares compounds with MrgX1 antagonist;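 active means duplicate-averaged calcium fluorescence ratio at least three times the standard deviation of buffer wells, a nonspecific response in parental cells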
HEK293 Ca counter = MrgX1 allosteric activator counter-screen hit in parental HEK293 cells; shares compounds with MrgX1 antagonist; parental HEK293 calcium flux, Fluo-4 fluorescence ratio; hits give high values; fluorescence ratio F(max-min)/F0 at 10 µM; 4,000 tested, 0.4% active; AID 624114;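 active means calcium fluorescence ratio, averaged over duplicates, at least 3 SD of the buffer-well ratio, meaning a nonspecific response in receptor-free cells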;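 further: untransfected parental HEK293 lacking MrgX1 used as counterscreen for MrgX1 allosteric activators; fluorescence change taken during the second addition on a kinetic imager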
HEK293 Ca cntr2 = activity in parental HEK293 cells lacking MrgX1 receptor | shares compounds with MrgX1 antagonist | Fluo-4 calcium fluorescence (FDSS); hits give high values | fluorescence ratio F(max-min)/F0 at 10 µM | 4,000 tested, 8.7% active | AID 624115;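 active means calcium fluorescence ratio at least three times the spread of buffer wells, meaning a non-specific response in parental cells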
Starred values were filed as active, the others as inactive; i = inactive; . = not tested or not shown. Only some compounds are listed: those with a hit (about 4.1% of all), similar ones and a draw of the others.

SMILES | MrgX1 agonist | RGS4 pot | Kir21 inh | RGS4 inh | MrgX1 antagonist | MrgX1 PAM | MrgX1 ag confirm | HEK293 Ca flux | HEK293 Ca counter | HEK293 Ca cntr2
Brc1ccc(CN2CCN(c3ccccc3)CC2)o1 | i | i | 0.71 | i | i | i | . | . | . | .
O=C1CC(O)(C(F)(F)F)Oc2c1ccc1ccccc21 (centres undefined) | 90* | i | 0.51 | i | i | i | 565%* | i | i | 103*
COc1ccccc1-c1ccc(/C=C2\C=CC(=O)O2)o1 | 91* | i | -2.7 | i | i | i | i | 0.2* | i | i
CCOc1c(Cl)cc(C(=O)Nc2ccccc2C(=O)O)cc1Cl | 48* | i | 1.6 | i | i | i | 78%* | i | i | i
O=C(c1ccc(Cl)cc1)N1CCCOC1 | 50* | i | -0.27 | i | i | i | i | i | i | i
Cc1cccc(N2CCN(c3ccc(NC(=O)/C=C(/C(=O)O)c4ccccc4)cc3)CC2)c1 | i | i | -0.13 | i | i | i | . | . | . | .
COC(=O)c1c(NC(=O)CN2C(=O)NC3(CCc4ccccc4C3)C2=O)sc2c1CCCCC2 (centres undefined) | 29* | i | -2.7 | i | i | i | 225%* | i | i | 75*
Cn1c(=O)c(C(=O)CN2CCN(S(=O)(=O)c3ccccc3)CC2)c(N)n(Cc2ccccc2)c1=O | 38* | i | -1 | i | i | i | 171%* | i | i | 46*
COc1ccccc1N1CCN(C2CCCCC2NS(=O)(=O)c2ccc(Cl)cc2)CC1 (centres undefined) | 48* | i | -0.53 | i | i | i | 241%* | i | i | i
Nc1ccc2c(c1)CC(=O)c1ccccc1S2 | 42* | i | 1.3 | i | i | i | 102%* | i | i | i
Cc1cccc(C(=O)NNC(=S)NC(=O)c2cccs2)c1 | 137* | -7.1* | 0.93 | i | i | i | 647%* | i | i | 122*
CCCS(=O)(=O)N1CCCC(C(=O)NCCCN(C)c2ccccc2)C1 (centres undefined) | i | i | 2 | i | i | i | . | . | . | .
CCN1CCC[C@H]1CNC(=O)c1c(OC)ccc(Br)c1OC | i | . | . | . | i | i | . | . | . | .
Cc1cccc(N(C)S(=O)(=O)c2ccc(-c3cnc(C4CC4)o3)cc2)c1 | i | i | 0.02 | i | i | i | . | . | . | .
COc1ccc(-c2nn(-c3ccccc3)cc2C(=O)N2CCOCC2)cc1 | i | i | -0.1 | i | i | i | . | . | . | .
C=C(C)Cn1c(SCC(=O)O)nnc1-c1ccccc1 | i | i | 0.12 | i | i | i | . | . | . | .
Cc1onc(-c2ccccc2)c1C(=O)NC(=S)NNC(=O)c1ccccc1O | 107* | i | -2.3 | i | i | i | 714%* | i | i | 132*
NC1=NC2=C(CCCC2)C2(CCCCC2)S1 | 32* | i | -6.7* | i | i | i | 160%* | i | i | i
CC(C)CN(CC(C)C)C(=S)NC1CCCCC1 | i | i | -0.02 | i | i | i | . | . | . | .
Cc1cc(C)c[n+](CC(=O)c2cc3ccccc3oc2=O)c1 | i | i | 2.3 | i | i | i | . | . | . | .
Cc1cccc(CCN2CCN=C2Nc2ccccc2)c1 | 50* | . | . | . | i | i | 278%* | i | i | 67*
COc1cccc(/C=N/NC(=O)CSc2nnc(C)n2-c2ccccc2)c1OC | i | i | 0.12 | i | i | i | . | . | . | .
COc1ccc(C)cc1S(=O)(=O)Nc1ccccc1 | i | i | -0.71 | i | i | i | . | . | . | .
CCN(CC)S(=O)(=O)c1ccc2[nH]c(=O)cc(C(=O)NCC(c3ccco3)N3CCCC3)c2c1 (centres undefined) | i | i | -0.57 | i | i | i | . | . | . | .
Cc1[nH]nc2c1C(c1ccc(-c3ccc(Cl)cc3)o1)C(C#N)=C(N)O2 (centres undefined) | 34* | i | 0.54 | i | i | i | i | i | i | i
SMILES | MrgX1 agonist | RGS4 pot | Kir21 inh | RGS4 inh | MrgX1 antagonist | MrgX1 PAM | MrgX1 ag confirm | HEK293 Ca flux | HEK293 Ca counter | HEK293 Ca cntr2
O=C(CCC(=O)N/N=C/c1ccco1)N/N=C/c1ccco1 | i | i | 0.08 | i | i | i | . | . | . | .
c1ccc2c(c1)[nH]c1c(N3CCSCC3)ncnc12 | 32* | . | . | . | i | i | 186%* | i | i | i
CCOC(=O)Cc1csc(NC(=O)c2ccc(Cl)s2)n1 | 31* | i | 0.02 | i | i | i | 112%* | i | i | i
CCOC(=O)c1cnn2c(C)cc(-c3ccc(F)cc3)nc12 | 26* | i | -1.2 | i | i | i | i | i | i | i
CCCCOC(=O)c1cc(Cl)c(O)c(OC)c1 | i | i | -1.1 | i | i | i | . | . | . | .
Cc1ccc2occ(C3N[C@H](C(=O)O)CS3)c(=O)c2c1 (some centres undefined) | i | i | 1.6 | i | i | i | . | . | . | .
Cc1ccc(-n2c(CCC(=O)O)ccc2-c2cccs2)cc1C | 29* | i | -0.02 | i | i | i | 216%* | i | i | i
Cc1c(Cl)cccc1Nc1ccccc1C(=O)O | i | i | -0.78 | i | i | i | . | . | . | .
CCOC(=O)c1ccc2c(c1)N(CC#N)C(=O)C(C)(C)O2 | 50* | i | 1.1 | i | i | i | 109%* | i | i | 46*
Cc1cc(C)nc(/N=C(\N)Nc2ccc(CC(=O)OC(C)C)cc2)n1 | 143* | i | -2.8 | i | i | i | 424%* | i | i | 90*
Cc1csc(NC(=O)c2cc(=O)[nH]c3ccc(S(=O)(=O)N4CCOCC4)cc23)n1 | 55* | i | -0.11 | i | i | i | 266%* | i | i | i
O=C(Nc1nnc(-c2ccccn2)o1)c1cccc(Br)c1 | 29* | i | 0.32 | i | i | i | 111%* | i | i | i
CN(C)N(Cc1ccccc1)C(=O)C(O)(c1ccccc1)c1ccccc1 | i | i | -0.18 | i | i | i | . | . | . | .
